This passage reports cytotoxicity results from ChEMBL document CHEMBL4513216, “Probing the Open Global Health Chemical Diversity Library for Multistage-Active Starting Points for Next-Generation Antimalarials” (ACS Infect Dis, 2020).

The series is described as follows: Toxicity liver stage against HepG2, at 10uM. Format: cell-based. Further details: test concentration 10 uM, cell line HepG2-A16-CD81EGFP. The note with it: human, HepG2-A16-CD81EGFP cells; read-out: INHIBITION
The method in brief: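 Uninfected HepG2-A16-CD81EGFP cells, 3 × 10^3 per well, 1536-well, plated on prespotted compound at 10 μM final, parasite-free screening media added to match infected plates; puromycin 10 μM positive, DMSO 0.5% negative; run in parallel with 48 h PbLuc assay at 37 °C, 5% CO2; viability by CellTiter-Glo luminescence, normalized to controls.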

As to `CNc1cc(C)nc(NCc2cc(C)cc3c(C)c(C)[nH]c23)n1`, the cytotoxicity at 10 µM was -29%.
For `C[C@@H](NC(=O)c1cccnc1)c1onc(-c2ccccc2)c1C(=O)O` the value was 10.1%; for `O=C(c1cccnc1-n1cncn1)N1CCC(Nc2ccccc2)CC1`, 7.1%.
For `CC(C)N(C(=O)Cn1nc2n(c1=O)CCCCC2)C1CCC1`, the cytotoxicity at 10 µM is -7.62%.
For `Cc1nnc(N2C[C@H]3OCC[C@H]3[C@H](C(=O)NCC3CC3)C2)s1` the value was 2.03%; for `c1ncn(Cc2nnc(C3CCN(CC4CC4)CC3)n2C2CC2)n1`, 5.2%.
For `Cc1ccsc1CN(Cc1cccnc1)C1CC(C)(C)NC(C)(C)C1` the value was -10.7%.
On to `COCCNC(=O)N1CCC(NC(C)C)CC1`, for which the cytotoxicity at 10 µM amounted to 7.96%.
For `CCNC(=O)CCC(=O)NCC1(O)CCC(C(C)(C)C)CC1` (configuration not stated) the value was 5.55%; for `Cc1ccccc1C(C)NC(=O)CSCC#N` (configuration not stated), -10.2%.
For `COc1cc(CNC(=O)Nc2cc(C(F)(F)F)c[nH]c2=O)ccn1` the value was 1.53%; for `Cc1ccccc1NC(=O)N1CC[C@@H]2CN(CC(C)C)S(=O)(=O)[C@@H]2CC1`, -0.567%.
Turning to `Cc1csc([C@@H]2C[C@@H]3CCN(C(=O)c4cccn4C)C[C@H]3O2)n1`, the cytotoxicity at 10 µM is 4.12%.
On to `Cc1cc(CN2CCN(C(=O)C3(C#N)CCCC3)CC2)on1`, for which the cytotoxicity at 10 µM was -14.9%.
For `CCN(CC)S(=O)(=O)N1CCCC1C(=O)N1CCSCC1` (configuration not stated) the value was -4.71%; for `CCCN1CCC(N2CCN(c3cccc(C)n3)CC2)CC1`, -10.8%; for `CCCC1CCCN(C(=O)CNC(=O)c2ccoc2C)CC1` (configuration not stated), 4%.
For the compound `O=C(C1CCOC1)N1CCN(Cc2cccnc2)c2ncccc2C1` (configuration not stated), the cytotoxicity at 10 µM is 3.07%.
For `CC(=O)Nc1ncc(S(=O)(=O)N2CCCC(C)C2)s1` (configuration not stated) the value was 2.28%; for `Cc1cc(C)cc(C2(C(=O)N3CCCC(n4cncn4)C3)CC2)c1` (configuration not stated), -3%.
For `c1cnc(N2CCCC3(COCCN(c4nncs4)C3)C2)cn1` (configuration not stated) the value was 1.77%; for `CCn1cc(N)c(-c2nnc3n2CCC3)n1`, -12.1%.
For `COC(=O)C1(C)CCN(C(=O)NCCc2c(C)[nH]c3ccccc23)C1` (configuration not stated) the value was 0.807%; for `CC(NC(=O)C1=NN(C)C(=O)CC1)c1ccccc1Cl` (configuration not stated), 0.665%.
Regarding `CC(C)OCCOCc1cccc(NC(=O)NCc2cnn(C)c2)c1`, the cytotoxicity at 10 µM was -1.11%.
For the compound `CN1C(=O)CC(C(=O)O)C12CCN(Cc1ccc(Cl)c(F)c1)CC2` (configuration not stated), the cytotoxicity at 10 µM came out at 2.91%.
For `COc1ccc(C2CCCN2Cc2nnnn2C2CC2)cc1OC` (configuration not stated) the value was 2.49%; for `N[C@@H]1CC[C@@H]1NC(=O)c1ccccc1OC(F)(F)C(F)F`, 1.5%; for `COCCS(=O)(=O)N(Cc1cscn1)c1ccccc1`, -3.3%.
For `CC(C)N(C)Cc1ncn2c1CN(C(=O)C1CCCO1)CCC2` (configuration not stated) the value was -103%.
For `CC(C)(C)CC(=O)N[C@@H]1CO[C@H](CNC(=O)c2ccncc2)[C@H]1O` the value was -3.81%; for `Cn1cccc1C(=O)N1C[C@H]2CN(Cc3cccs3)C[C@H]2C1`, 2.02%; for `O=C(c1ccco1)N1CCCC2(CN(Cc3ccoc3)CCO2)C1` (configuration not stated), -2.59%.
For the compound `Cc1cc(-c2nnn(CCNS(C)(=O)=O)n2)ccc1F`, the cytotoxicity at 10 µM is -9.09%.
Regarding `CCOC(=O)NCCNC(=O)c1cc2ccccc2nc1N1CCCC1`, the cytotoxicity at 10 µM is -7.74%.
As to `Cc1ccc(N2CC3(COCCN(Cc4ccccn4)C3)OCC2=O)s1` (configuration not stated), the cytotoxicity at 10 µM is -3.49%.
For `CC(C)c1cc(C(=O)N2CCN(Cc3ccco3)CC2)n[nH]1`, the cytotoxicity at 10 µM amounted to 2.18%.
Consider `Cc1oncc1C(=O)N1CCC2(CCN(Cc3ccccn3)C2=O)C1` (configuration not stated), for which the cytotoxicity at 10 µM is -11.4%.
As to `O=C(NCCc1ccccn1)C1=NN(c2ccccc2)C(=O)CN1`, the cytotoxicity at 10 µM is -1.96%.
For `O=C(c1ccccc1)C1CCN(c2cncc(-n3cccn3)n2)CC1` the value was 0.935%; for `CN1CCCN(Cc2nc(Cc3ccccc3)n[nH]2)CC1`, -7.47%; for `O=C(Cc1csc(-c2ccsc2)n1)N1CCN(c2cnccn2)CC1`, -7.12%.
For `Cc1cn(CC(=O)NC2CCN(CC3CC3)CC2)c2ccccc12` the value was 0.951%; for `O=C1CC(c2ccccc2)C2(CCN(Cc3ccncc3)CC2)N1` (configuration not stated), -4.72%.
For `CN(C)Cc1cc(C2CCN(C(=O)C3CC34CCC4)CC2)nn1C` (configuration not stated) the value was -15%.
Turning to `COc1ccc(CC(=O)Nc2cccnc2N2CCCC2)cc1OC`, the cytotoxicity at 10 µM is -22.6%.
For `NC(=O)c1ccc(C2CCCNC2)nc1` (configuration not stated) the value was -15.1%; for `CCOCCNC(=O)c1cc(COc2cncc(Cl)c2)on1`, 7.62%; for `O=c1[nH]c2cn(-c3ccc(F)cc3)c(=O)n2n1Cc1cccc(Cl)c1`, 6.59%.
Regarding `Cn1nccc1C(=O)N1C[C@@H]2CN(S(C)(=O)=O)CCO[C@@H]2C1`, the cytotoxicity at 10 µM is 9.61%.
For `CC(C)C(=O)NC1CCCc2nc(N3CCOCC3)ncc21` (configuration not stated) the value was 10.2%; for `Cc1nccn1-c1cc(CNC(=O)c2ccnc(N(C)C)c2)ccn1`, 2.32%; for `Cc1nc(-c2ccc(S(=O)(=O)N3CCSC3)cc2)co1`, 17.2%.
For `OC(COCc1ccccc1)CN1CC(n2cccn2)C1` (configuration not stated) the value was 1.95%; for `Cc1nc(CN2CCCn3cnc(COCC4CC4)c3C2)cs1`, 7.04%.
For `CCOc1cc(C)nc(N2CCN(C(C)c3nc(C)no3)CC2)n1` (configuration not stated) the value was -1.67%.
Take `OCC1CCCCN1CCn1ccnc1-c1ccc2c(c1)OCCO2` (configuration not stated): the cytotoxicity at 10 µM was -3.65%.
For `CC(C)CCNC(=O)c1sccc1N(C)S(=O)(=O)c1ccccc1` the value was 9.33%.
Regarding `c1ccc(NCc2cn3c(n2)CN(Cc2cccs2)CC3)nc1`, the cytotoxicity at 10 µM is 5.22%.
As to `Cc1nccn1-c1ccc(C(=O)NCC(F)(F)F)nn1`, the cytotoxicity at 10 µM was -2.35%.
With `Cc1cc(O)ncc1NS(=O)(=O)c1cccc(F)c1F`, the cytotoxicity at 10 µM came out at 0.753%.
For `CCCC(=O)N1CCC2(CC1)OCCO2` the value was 5.22%.
For `CC(C)c1nn(C)c(N(C)C)c1CNCc1ccc2c(c1)OCO2` the value was -5.58%.
For `O=C1CCc2cc(S(=O)(=O)NC(=O)c3ccc4c(c3)OCO4)ccc2N1` the value was -17.8%; for `COCc1noc(CCNc2nc(CC3CC3)nc3c2CCNCC3)n1`, -4.1%.
Regarding `Cc1noc(C)c1CN(C)Cc1csc(-c2ccc(F)cc2)n1`, the cytotoxicity at 10 µM amounted to 27.8%.
For `Cc1cc(=O)[nH]c(=O)n1-c1ccccc1Br` the value was 7.89%.
For `Cc1ccc(Cl)c(C)c1NC(=O)N1CCCN(Cc2ccccn2)CC1` the value was 0.617%; for `Cc1nn(C)c(Oc2ccc(Cl)cc2)c1CN1CCOC(CN)C1` (configuration not stated), 8.85%; for `COc1cc(-c2n[nH]c(CC#N)n2)cc(OC)c1OC`, -175%.
For `Cc1ccccc1NCc1nc2n(n1)CCCCC2` the value was 4.7%; for `Cc1cc(C)n(C2CCN(c3ncnc4sc5c(c34)CCNC5)C2)n1` (configuration not stated), 17.3%.
Turning to `CCc1nccn1CCC(=O)N1CC(=O)N(c2ccccc2C)CC1C` (configuration not stated), the cytotoxicity at 10 µM is -15%.
For the compound `CSc1ccc(C(=O)N2CC(=O)N(CC3CC3)CC(O)C2)cc1` (configuration not stated), the cytotoxicity at 10 µM was found to be 0.174%.
For `COc1ccc(-n2nc(C3CC3)nc2CCn2cnnn2)cc1` the value was -2.88%; for `COC(=O)c1ccc(NC(=O)CN2CCCCC2C2OCCO2)cc1` (configuration not stated), 42.5%.
On to `CCC1CN(CC(=O)N2CCC2)CCN1CCOC` (configuration not stated), for which the cytotoxicity at 10 µM is -9.78%.
For `CCc1ccc(C(=O)N2CCC(c3nncn3CC)CC2)o1` the value was 3.14%.
For `CCc1nc2n(n1)CC(NCC1=Cc3ccc(OC)cc3OC1)CC2` (configuration not stated) the value was 4.02%; for `CS(=O)(=O)N1CCC(c2nccn2Cc2ccccn2)CC1`, -14.6%; for `COCCCn1c(CN2CCSCC2)cnc1S(=O)(=O)C1CCCC1`, -3.89%.
For `NCC1CCN(c2nc(C3CCCC3)nc3c2CCNCC3)C1` (configuration not stated) the value was 16.1%.
On to `Cc1nnc2ccc(N3CCC(C(=O)Nc4nccs4)CC3)nn12`, for which the cytotoxicity at 10 µM is 3.89%.
For `NC(=O)Cc1ccc(NC(=O)C2CCOCC2)cc1` the value was -1.2%; for `Cc1oc(CNC(=O)Cc2cccc(OC(F)F)c2)cc1C(=O)O`, 7.04%; for `O=C1O[C@@H]2CN(Cc3cccc(O)c3)C[C@@H]2N1CCCN1CCOCC1`, 0.476%.
For `CN1CCOC(CN(C(=O)CCc2ccco2)c2nccs2)C1` (configuration not stated) the value was -16.1%; for `O=C1CC2(CCN(Cc3ccoc3)CC2)CN1Cc1cc(F)cc(F)c1`, 12.2%.
As to `O=C(CCc1ccsc1)NCc1ccnc(OC2CCOCC2)c1`, the cytotoxicity at 10 µM amounted to 5.92%.
For `O=C(c1ccco1)N1CC[C@H]2[C@H]1CC(=O)N2c1cccnc1` the value was -95.8%; for `COC(=O)c1ccc(N2CCN(C(=O)C(C)C)C(C)C2)cc1` (configuration not stated), -10.4%; for `O=C1COC2(CCN(c3ncccn3)CC2)CN1Cc1ccccn1`, 2.4%.
For `Cc1ccc(N2CCCC(Nc3nn4cc(C)nc4s3)C2)nn1` (configuration not stated) the value was -5.78%; for `CC1(C)CNC(=O)c2nc(CCN3CCC(C(N)=O)CC3)[nH]c2C1`, -1.35%.
For `COc1cc(CN(C)CCc2ccncc2)c(SC)cc1OC` the value was -2.92%; for `Cc1cnn(C2CCCN(C(=O)CCCOc3ccccc3F)C2)c1` (configuration not stated), -7.52%; for `Cc1nn(C)c2ncc(CN3CCCCCC3)cc12`, 0.106%.
